Laboratory results from ChEMBL document CHEMBL4229344 (Eur J Med Chem, 2018).
The source made the active and inactive calls. The calls are words filed in the database; no cut-off is given here.

What was measured:
[1] = molecular target: Cyclin-dependent kinase 14 (Homo sapiens) (UniProt O94921); experiment: Binding affinity to wild-type human full length PFTK1 (M1 to H451 residues) expressed in bacterial expression system assessed as residual binding level at 1 uM by Kinomescan method relative to control
How it was run: (§1)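 Single-concentration KINOMEscan (DiscoverX) binding screen at 1 μM against a panel of 468 purified kinases and mutants. The read-out is binding relative to control.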

[2] = molecular target: Tyrosine-protein kinase TXK (Homo sapiens) (UniProt P42681); experiment: Binding affinity to wild-type human partial length TXK (L238 to W527 residues) expressed in bacterial expression system assessed as residual binding level at 1 uM by Kinomescan method relative to control
[3] = tested on: Phosphatidylinositol 4,5-bisphosphate 3-kinase catalytic subunit alpha isoform (Homo sapiens), P42336 [H1047Y]; experiment: Binding affinity to human partial length PIK3CA H1047Y mutant (R108 to N1068 residues) expressed in mammalian expression system assessed as residual binding level at 1 uM by Kinomescan method relative to control
How it was run: (§2)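 Kinome-wide single-concentration binding screen (KINOMEscan) at 1 μM against a panel of 468 purified kinases and mutants. Read-out is relative binding of each kinase compared with control. Selectivity across the panel was summarised as an S(10) score.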

EOL1 = experiment: Antitumor activity against human EOL-1 cells xenografted in nu/nu mouse assessed as tumor growth inhibition at 25 mg/kg/day, ip; type: functional; conditions: read-out: TGI
How it was run: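 Female nu/nu mice (6 weeks) given subcutaneous right-flank injection of 5 million EOL-1 cells in PBS/Matrigel 1:1. At 200–400 mm3 tumors, randomized to groups of 6 and dosed daily i.p. for 14 days at 25, 50 or 100 mg/kg/d in 0.5% methylcellulose/0.4% Tween80. Tumor volume = W²×L/2, measured daily.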

[4] = molecular target: Platelet-derived growth factor receptor alpha (Homo sapiens, UniProt P16234)
[5] = molecular target: Serine/threonine-protein kinase 10 (Homo sapiens) (UniProt O94804); experiment: Binding affinity to wild-type human partial length LOK (E16 to V314 residues) expressed in bacterial expression system assessed as residual binding level at 1 uM by Kinomescan method relative to control
How it was run: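 Kinome-wide competition binding screen against a panel of 468 purified kinases/mutants, with the test compound at a single concentration of 1 μM. Read-out is the relative binding activity of each kinase in the presence of compound.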

[6] = molecular target: Serine/threonine-protein kinase N1 (Homo sapiens) (UniProt Q16512); experiment: Binding affinity to wild-type human partial length PKN1 (E598 to C948 residues) expressed in bacterial expression system assessed as residual binding level at 1 uM by Kinomescan method relative to control
[7] = molecular target: Activin receptor type-2A (Homo sapiens) (UniProt P27037); experiment: Binding affinity to wild-type human ACVR2A (V171 to T499 residues) expressed in bacterial expression system assessed as residual binding level at 1 uM by Kinomescan method relative to control
How it was run: (§3)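 Single-concentration (1 μM) competition-binding screen run by KINOMEscan against a panel of 468 purified kinases and mutants. The read-out is the relative binding activity of the test compound to each kinase.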

[8] = tested on: Proto-oncogene tyrosine-protein kinase receptor Ret (Homo sapiens), P07949 [V804L]; experiment: Binding affinity to human partial length RET V804L mutant (E713 to D1014 residues) expressed in bacterial expression system assessed as residual binding level at 1 uM by Kinomescan method relative to control; how it was run: as §2
[9] = molecular target: Beta-adrenergic receptor kinase 1 (Homo sapiens) (UniProt P25098); experiment: Binding affinity to wild-type human full length GRK2 (M1 to L689 residues) expressed in mammalian expression system assessed as residual binding level at 1 uM by Kinomescan method relative to control; how it was run: as §3
[10] = molecular target: Rho-associated protein kinase 2 (Homo sapiens) (UniProt O75116); experiment: Binding affinity to wild-type human partial length ROCK2 (M1 to T431 residues) expressed in mammalian expression system assessed as residual binding level at 1 uM by Kinomescan method relative to control
[11] = molecular target: Hormonally up-regulated neu tumor-associated kinase (Homo sapiens) (UniProt P57058); experiment: Binding affinity to wild-type human partial length HUNK (A31 to K354 residues) expressed in bacterial expression system assessed as residual binding level at 1 uM by Kinomescan method relative to control
[12] = molecular target: Interleukin-1 receptor-associated kinase 3 (Homo sapiens) (UniProt Q9Y616); experiment: Binding affinity to wild-type human partial length IRAK3 (V147 to E596 residues) expressed in bacterial expression system assessed as residual binding level at 1 uM by Kinomescan method relative to control
[13] = tested on: Mast/stem cell growth factor receptor Kit (Homo sapiens), P10721 [V559D,T670I]; experiment: Binding affinity to human partial length KIT V559D/T670I double mutant (Y545 to D952 residues) expressed in bacterial expression system assessed as residual binding level at 1 uM by Kinomescan method relative to control; how it was run: as §2
NCI-H1703 = experiment: Induction of apoptosis in human NCI-H1703 cells assessed as cleaved PARP expression level after 72 hrs in presence of PDGF-AA by Western blot analysis; type: functional, cell-based
How it was run: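 Cells exposed to compound or DMSO for the stated periods, then lysed and immunoblotted for PARP and caspase-3 cleavage, with β-actin as loading control. NCI-H1703 stimulation used PDGF AA at 100 ng/mL.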

[14] = molecular target: Receptor tyrosine-protein kinase erbB-3 (Homo sapiens) (UniProt P21860); experiment: Binding affinity to wild-type human partial length ERBB3 (G684 to A987 residues) expressed in mammalian expression system assessed as residual binding level at 1 uM by Kinomescan method relative to control
[15] = molecular target: Mitogen-activated protein kinase 14 (Homo sapiens) (UniProt Q16539); experiment: Binding affinity to wild-type human full length p38-alpha (M1 to S360 residues) expressed in bacterial expression system assessed as residual binding level at 1 uM by Kinomescan method relative to control; how it was run: as §1
[16] = molecular target: Rhodopsin kinase GRK7 (Homo sapiens) (UniProt Q8WTQ7); experiment: Binding affinity to wild-type human full length GRK7 (M1 to L553 residues) expressed in mammalian expression system assessed as residual binding level at 1 uM by Kinomescan method relative to control; how it was run: as §3
[17] = molecular target: Tyrosine-protein kinase BTK (Homo sapiens) (UniProt Q06187); experiment: Binding affinity to wild-type human full length BTK (M1 to S659 residues) expressed in mammalian expression system assessed as residual binding level at 1 uM by Kinomescan method relative to control; how it was run: as §3
[18] = molecular target: Mitogen-activated protein kinase kinase kinase kinase 3 (Homo sapiens) (UniProt Q8IVH8); experiment: Binding affinity to wild-type human partial length MAP4K3 (M1 to D301 residues) expressed in bacterial expression system assessed as residual binding level at 1 uM by Kinomescan method relative to control
[19] = tested on: Mast/stem cell growth factor receptor Kit (Homo sapiens), P10721 [V559D]; experiment: Binding affinity to human partial length KIT V559D mutant (Y545 to D952 residues) expressed in bacterial expression system assessed as residual binding level at 1 uM by Kinomescan method relative to control; how it was run: as §2

Chain of Proto-oncogene tyrosine-protein kinase receptor Ret (Homo sapiens), P07949 [V804L] (P07949 whole entry V804L, the tested form may be a part): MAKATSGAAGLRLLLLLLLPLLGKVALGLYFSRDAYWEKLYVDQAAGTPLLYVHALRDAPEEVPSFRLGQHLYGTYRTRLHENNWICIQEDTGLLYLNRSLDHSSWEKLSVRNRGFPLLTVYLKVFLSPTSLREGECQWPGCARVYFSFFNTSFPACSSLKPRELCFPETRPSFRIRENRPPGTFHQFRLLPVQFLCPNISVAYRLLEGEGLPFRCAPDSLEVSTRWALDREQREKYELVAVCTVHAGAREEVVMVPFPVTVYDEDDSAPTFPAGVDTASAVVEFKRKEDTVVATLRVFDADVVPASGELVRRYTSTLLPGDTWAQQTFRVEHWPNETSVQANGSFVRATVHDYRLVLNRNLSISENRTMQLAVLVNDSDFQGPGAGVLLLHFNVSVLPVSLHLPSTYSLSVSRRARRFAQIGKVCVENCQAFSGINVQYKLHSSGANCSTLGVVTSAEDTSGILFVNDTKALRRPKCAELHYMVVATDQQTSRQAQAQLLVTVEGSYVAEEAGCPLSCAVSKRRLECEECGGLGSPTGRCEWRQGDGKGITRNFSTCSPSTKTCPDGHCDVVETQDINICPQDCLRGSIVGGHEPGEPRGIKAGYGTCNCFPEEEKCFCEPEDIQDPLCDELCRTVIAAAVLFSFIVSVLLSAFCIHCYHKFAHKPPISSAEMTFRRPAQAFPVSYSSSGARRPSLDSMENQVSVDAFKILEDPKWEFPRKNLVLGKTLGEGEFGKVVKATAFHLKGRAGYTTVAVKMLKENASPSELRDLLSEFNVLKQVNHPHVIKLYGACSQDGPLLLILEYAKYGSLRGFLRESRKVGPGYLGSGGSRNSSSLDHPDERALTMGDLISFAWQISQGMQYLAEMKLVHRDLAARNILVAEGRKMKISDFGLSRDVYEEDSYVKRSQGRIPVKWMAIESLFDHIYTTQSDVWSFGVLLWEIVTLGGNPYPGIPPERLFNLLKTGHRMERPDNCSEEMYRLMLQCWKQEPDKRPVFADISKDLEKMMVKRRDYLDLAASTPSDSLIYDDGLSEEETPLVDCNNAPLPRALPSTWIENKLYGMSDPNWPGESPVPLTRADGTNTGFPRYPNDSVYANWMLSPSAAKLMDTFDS
Chain of Interleukin-1 receptor-associated kinase 3 (Homo sapiens) (Q9Y616 whole entry, the tested form may be a part): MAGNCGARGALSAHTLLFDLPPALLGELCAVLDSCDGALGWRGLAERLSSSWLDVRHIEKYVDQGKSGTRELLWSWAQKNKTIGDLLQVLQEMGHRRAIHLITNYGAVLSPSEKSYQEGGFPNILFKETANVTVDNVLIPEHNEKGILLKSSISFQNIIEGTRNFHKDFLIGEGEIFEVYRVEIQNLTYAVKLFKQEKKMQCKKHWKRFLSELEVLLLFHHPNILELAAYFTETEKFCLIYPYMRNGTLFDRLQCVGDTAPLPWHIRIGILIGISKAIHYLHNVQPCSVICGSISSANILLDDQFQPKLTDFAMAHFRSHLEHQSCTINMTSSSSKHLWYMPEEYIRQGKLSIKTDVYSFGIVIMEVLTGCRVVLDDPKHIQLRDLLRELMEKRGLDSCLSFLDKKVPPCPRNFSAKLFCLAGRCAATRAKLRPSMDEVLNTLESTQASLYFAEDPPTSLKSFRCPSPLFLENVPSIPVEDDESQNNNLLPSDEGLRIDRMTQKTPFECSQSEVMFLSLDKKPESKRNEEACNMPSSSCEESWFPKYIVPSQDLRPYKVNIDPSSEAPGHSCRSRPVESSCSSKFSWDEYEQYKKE
Chain of Phosphatidylinositol 4,5-bisphosphate 3-kinase catalytic subunit alpha isoform (Homo sapiens), P42336 [H1047Y] (P42336 whole entry H1047Y, the tested form may be a part, canonical isoform): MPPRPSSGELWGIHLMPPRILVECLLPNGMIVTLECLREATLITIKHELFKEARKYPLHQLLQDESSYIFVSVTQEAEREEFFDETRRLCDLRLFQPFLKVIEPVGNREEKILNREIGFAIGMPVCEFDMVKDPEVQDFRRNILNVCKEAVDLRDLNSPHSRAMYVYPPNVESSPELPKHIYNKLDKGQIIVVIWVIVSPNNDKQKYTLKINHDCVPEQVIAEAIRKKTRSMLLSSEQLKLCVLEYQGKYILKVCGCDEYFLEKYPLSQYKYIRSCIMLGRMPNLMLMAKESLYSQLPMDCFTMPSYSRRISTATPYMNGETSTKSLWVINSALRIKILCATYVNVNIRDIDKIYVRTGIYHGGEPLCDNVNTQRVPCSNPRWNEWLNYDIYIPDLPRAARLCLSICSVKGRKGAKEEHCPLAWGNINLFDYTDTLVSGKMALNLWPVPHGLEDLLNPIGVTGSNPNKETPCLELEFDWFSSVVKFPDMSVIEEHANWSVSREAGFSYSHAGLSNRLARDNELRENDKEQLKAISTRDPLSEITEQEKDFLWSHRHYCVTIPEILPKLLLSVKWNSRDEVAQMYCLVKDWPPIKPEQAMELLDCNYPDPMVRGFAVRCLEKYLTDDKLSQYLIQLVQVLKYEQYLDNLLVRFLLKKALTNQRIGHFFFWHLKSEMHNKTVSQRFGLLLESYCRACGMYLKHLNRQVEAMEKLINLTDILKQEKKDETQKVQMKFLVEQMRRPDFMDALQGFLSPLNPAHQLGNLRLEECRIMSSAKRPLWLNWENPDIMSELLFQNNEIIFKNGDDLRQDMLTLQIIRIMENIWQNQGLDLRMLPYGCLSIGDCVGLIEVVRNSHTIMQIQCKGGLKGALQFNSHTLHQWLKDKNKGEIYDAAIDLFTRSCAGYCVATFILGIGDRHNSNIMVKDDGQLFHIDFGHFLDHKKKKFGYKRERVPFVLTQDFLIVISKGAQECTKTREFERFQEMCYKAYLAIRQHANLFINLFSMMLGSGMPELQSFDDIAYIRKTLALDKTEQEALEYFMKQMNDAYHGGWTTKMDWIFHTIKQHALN
Chain of Serine/threonine-protein kinase 10 (Homo sapiens) (O94804 whole entry, looked up, the tested form may be a part): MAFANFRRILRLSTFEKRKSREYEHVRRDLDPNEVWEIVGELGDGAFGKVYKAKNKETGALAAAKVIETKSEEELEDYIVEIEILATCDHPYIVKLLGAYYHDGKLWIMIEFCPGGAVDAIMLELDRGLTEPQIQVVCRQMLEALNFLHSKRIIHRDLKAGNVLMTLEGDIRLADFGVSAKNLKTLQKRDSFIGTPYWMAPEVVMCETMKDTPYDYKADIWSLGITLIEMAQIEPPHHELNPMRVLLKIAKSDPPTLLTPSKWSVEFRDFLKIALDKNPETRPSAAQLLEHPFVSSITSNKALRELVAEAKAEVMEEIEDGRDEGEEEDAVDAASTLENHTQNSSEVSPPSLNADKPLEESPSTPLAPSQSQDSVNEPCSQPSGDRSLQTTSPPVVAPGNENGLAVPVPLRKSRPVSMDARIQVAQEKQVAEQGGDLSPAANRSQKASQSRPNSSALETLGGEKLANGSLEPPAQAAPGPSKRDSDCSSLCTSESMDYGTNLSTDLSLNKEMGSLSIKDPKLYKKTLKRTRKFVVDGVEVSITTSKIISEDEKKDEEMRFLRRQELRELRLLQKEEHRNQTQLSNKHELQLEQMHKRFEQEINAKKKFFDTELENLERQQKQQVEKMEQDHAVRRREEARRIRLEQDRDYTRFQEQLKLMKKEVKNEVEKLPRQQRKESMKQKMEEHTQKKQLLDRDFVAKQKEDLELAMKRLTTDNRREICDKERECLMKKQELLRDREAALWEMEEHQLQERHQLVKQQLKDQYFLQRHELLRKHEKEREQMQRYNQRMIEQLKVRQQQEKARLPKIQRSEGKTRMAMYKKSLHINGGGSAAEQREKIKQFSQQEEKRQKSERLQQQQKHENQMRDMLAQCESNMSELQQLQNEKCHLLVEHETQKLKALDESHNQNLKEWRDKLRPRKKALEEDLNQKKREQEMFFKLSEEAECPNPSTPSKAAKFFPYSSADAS
Chain of Cyclin-dependent kinase 14 (Homo sapiens) (O94921 whole entry, the tested form may be a part): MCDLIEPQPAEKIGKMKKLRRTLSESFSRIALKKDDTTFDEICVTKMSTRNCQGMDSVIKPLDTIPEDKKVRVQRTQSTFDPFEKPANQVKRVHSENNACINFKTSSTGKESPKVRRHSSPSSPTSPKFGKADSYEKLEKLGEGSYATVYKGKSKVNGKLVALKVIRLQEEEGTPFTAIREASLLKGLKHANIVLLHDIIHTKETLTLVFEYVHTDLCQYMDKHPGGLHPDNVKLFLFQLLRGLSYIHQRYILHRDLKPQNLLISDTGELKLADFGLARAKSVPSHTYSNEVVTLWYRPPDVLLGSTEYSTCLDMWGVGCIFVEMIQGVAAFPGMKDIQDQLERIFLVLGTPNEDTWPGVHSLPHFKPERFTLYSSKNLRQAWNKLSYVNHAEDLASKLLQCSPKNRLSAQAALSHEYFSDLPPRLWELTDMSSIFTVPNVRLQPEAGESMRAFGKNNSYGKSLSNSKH
Chain of Beta-adrenergic receptor kinase 1 (Homo sapiens) (P25098 whole entry, the tested form may be a part): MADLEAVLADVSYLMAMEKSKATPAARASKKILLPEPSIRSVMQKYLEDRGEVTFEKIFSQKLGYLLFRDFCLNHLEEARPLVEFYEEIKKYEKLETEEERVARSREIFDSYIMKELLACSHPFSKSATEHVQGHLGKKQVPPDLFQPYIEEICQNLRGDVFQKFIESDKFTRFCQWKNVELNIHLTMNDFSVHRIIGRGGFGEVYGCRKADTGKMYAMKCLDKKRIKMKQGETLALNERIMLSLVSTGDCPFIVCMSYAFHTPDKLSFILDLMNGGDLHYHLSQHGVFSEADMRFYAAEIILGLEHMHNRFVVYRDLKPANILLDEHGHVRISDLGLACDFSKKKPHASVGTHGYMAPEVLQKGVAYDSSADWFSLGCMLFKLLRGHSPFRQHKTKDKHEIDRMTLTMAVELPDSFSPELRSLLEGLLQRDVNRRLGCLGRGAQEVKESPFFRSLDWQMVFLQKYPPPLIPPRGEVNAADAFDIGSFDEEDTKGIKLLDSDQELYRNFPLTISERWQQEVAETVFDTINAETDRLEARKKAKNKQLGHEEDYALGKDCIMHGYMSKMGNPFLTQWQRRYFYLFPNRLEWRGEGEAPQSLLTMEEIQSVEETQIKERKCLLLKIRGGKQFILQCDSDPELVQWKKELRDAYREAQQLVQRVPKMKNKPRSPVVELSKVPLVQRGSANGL

With `Cc1ccc(NC(=O)c2ccc(CN(CCN(C)C)C(=O)c3cccnc3)cc2)cc1Nc1nccc(-c2cccnc2)n1` the Activity [1] was 90%, the Activity [2] was 100% and the Activity [3] was 76%. For the same molecule, the inhibition in vivo at 25 mg/kg/day (EOL1) was 71.5%, the GI50 [4] was 34 nM and the Activity [5] was 28%. For the same molecule, the Activity [6] was 100%, the Activity [7] was 96% and the Activity [8] was 97%. The Activity [9] was 100%, the Activity [10] was 100% and the Activity [11] was 90%. The Activity [12] was 100%, the Activity [13] was 76% and the Activity (NCI-H1703) was “Active”. The Activity [14] was 95%, the Activity [15] was 99% and the Activity [16] was 100%. For the same molecule, the Activity [17] was 100%, the Activity [18] was 93% and the Activity [19] was 0.8%.
